Tests used:
Format in all cases: functional
[1] = Growth inhibition of human PC3 cells incubated for 48 hrs by sulforhodamine B assay; settings: PC-3, 48 h
Procedure, shortened: (§1)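 NCI 60-cell-line panel, standard protocol. Cells exposed to compound for two days, growth read by sulforhodamine B staining. Tested at five 10-fold dilutions, top concentration 100 µM, to give dose-response curves.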

[2] = Growth inhibition of human SNB19 cells incubated for 48 hrs by sulforhodamine B assay; settings: SNB-19, 48 h
Procedure, shortened: (§2)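 Tested in the standard NCI 60-cell-line protocol with two-day drug exposure and a sulforhodamine B endpoint. Compounds were first screened at a single final concentration of 10 µM, reported as growth percent. They were then run as five 10-fold dilutions starting from a high concentration of 100 µM to give dose-response curves.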

786-0 = experiment: Growth inhibition of human 786-0 cells incubated for 48 hrs by sulforhodamine B assay; settings: 786-0, 48 h; procedure, shortened: as §1
[3] = Growth inhibition of human SNB19 cells assessed as cell growth at 10 uM incubated for 48 hrs by sulforhodamine B assay relative to control; settings: SNB-19, 48 h, read-out: Activity
Procedure, shortened: (§3)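 Run in the standard NCI 60-cell-line screen. Cells were exposed to drug for two days, and the read-out was sulforhodamine B staining. Compound was tested at a single final concentration of 10 µM in every line, and results are reported as growth percent.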

SN12C = experiment: Growth inhibition of human SN12C cells assessed as cell growth at 10 uM incubated for 48 hrs by sulforhodamine B assay relative to control; settings: read-out: Activity; procedure, shortened: as §3
[4] = Growth inhibition of human TK10 cells assessed as cell growth at 10 uM incubated for 48 hrs by sulforhodamine B assay relative to control; settings: TK-10, 48 h, read-out: Activity
Procedure, shortened: (§4)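 NCI 60-cell line standard protocol, one-dose screen: single final concentration 10 µM, 2-day drug exposure, sulforhodamine B (SRB) endpoint; read-out is growth percent relative to untreated control.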

[5] = Growth inhibition of human HOP92 cells incubated for 48 hrs by sulforhodamine B assay; settings: HOP-92, 48 h; procedure, shortened: as §1
NCI-H226 = experiment: Growth inhibition of human NCI-H226 cells incubated for 48 hrs by sulforhodamine B assay; settings: NCI-H226, 48 h; procedure, shortened: as §1
HT-29 = experiment: Growth inhibition of human HT-29 cells assessed as cell growth at 10 uM incubated for 48 hrs by sulforhodamine B assay relative to control; settings: HT-29, 48 h, read-out: Activity; procedure, shortened: as §3
[6] = Growth inhibition of human HOP62 cells assessed as cell growth at 10 uM incubated for 48 hrs by sulforhodamine B assay relative to control; settings: HOP-62, 48 h, read-out: Activity; procedure, shortened: as §3
[7] = Growth inhibition of human MOLT4 cells incubated for 48 hrs by sulforhodamine B assay; settings: MOLT-4, 48 h; procedure, shortened: as §1
T47D = experiment: Growth inhibition of human T47D cells incubated for 48 hrs by sulforhodamine B assay; procedure, shortened: as §2
[8] = Growth inhibition of human LOXIMVI cells assessed as cell growth at 10 uM incubated for 48 hrs by sulforhodamine B assay relative to control; settings: LOX IMVI, read-out: Activity
Procedure, shortened: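 Single-dose screen in the NCI 60-cell-line panel at one final concentration of 10 µM. Two-day drug exposure with a sulforhodamine B endpoint. Values are growth percent for each cell line.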

[9] = Growth inhibition of human HCT116 cells assessed as cell growth at 10 uM incubated for 48 hrs by sulforhodamine B assay relative to control; settings: HCT-116, 48 h, read-out: Activity; procedure, shortened: as §3
Malme-3M = experiment: Growth inhibition of human MALME-3M cells assessed as cell growth at 10 uM incubated for 48 hrs by sulforhodamine B assay relative to control; settings: read-out: Activity; procedure, shortened: as §3
[10] = Growth inhibition of human RPMI8226 cells assessed as cell growth at 10 uM incubated for 48 hrs by sulforhodamine B assay relative to control; settings: RPMI-8226, 48 h, read-out: Activity; procedure, shortened: as §3
[11] = Growth inhibition of human Hs 578T cells assessed as cell growth at 10 uM incubated for 48 hrs by sulforhodamine B assay relative to control; settings: read-out: Activity
[12] = Growth inhibition of human DU145 cells incubated for 48 hrs by sulforhodamine B assay; settings: DU-145, 48 h; procedure, shortened: as §1
SK-MEL-5 = experiment: Growth inhibition of human SK-MEL-5 cells incubated for 48 hrs by sulforhodamine B assay; settings: SK-MEL-5, 48 h; procedure, shortened: as §1
SK-MEL-2 = experiment: Growth inhibition of human SK-MEL-2 cells assessed as cell growth at 10 uM incubated for 48 hrs by sulforhodamine B assay relative to control; settings: SK-MEL-2, 48 h, read-out: Activity; procedure, shortened: as §3
[13] = Growth inhibition of human UO31 cells assessed as cell growth at 10 uM incubated for 48 hrs by sulforhodamine B assay relative to control; settings: UO-31, 48 h, read-out: Activity; procedure, shortened: as §4
[14] = Growth inhibition of human RPMI8226 cells incubated for 48 hrs by sulforhodamine B assay; settings: RPMI-8226, 48 h; procedure, shortened: as §1
[15] = Growth inhibition of human SW620 cells incubated for 48 hrs by sulforhodamine B assay; settings: SW-620, 48 h; procedure, shortened: as §2
[16] = Growth inhibition of human SF295 cells assessed as cell growth at 10 uM incubated for 48 hrs by sulforhodamine B assay relative to control; settings: SF-295, 48 h, read-out: Activity; procedure, shortened: as §3
[17] = Growth inhibition of human HCT15 cells incubated for 48 hrs by sulforhodamine B assay; settings: HCT-15, 48 h; procedure, shortened: as §1
[18] = Growth inhibition of human COLO205 cells incubated for 48 hrs by sulforhodamine B assay; settings: COLO 205, 48 h; procedure, shortened: as §1
[19] = Growth inhibition of human UACC257 cells assessed as cell growth at 10 uM incubated for 48 hrs by sulforhodamine B assay relative to control; settings: UACC-257, 48 h, read-out: Activity; procedure, shortened: as §4
[20] = Growth inhibition of human HL-60(TB) cells incubated for 48 hrs by sulforhodamine B assay; settings: HL-60, 48 h; procedure, shortened: as §1
KM12 = experiment: Growth inhibition of human KM12 cells incubated for 48 hrs by sulforhodamine B assay; settings: KM12, 48 h; procedure, shortened: as §1
[21] = read-out: pLC50 (the source's name) (converted)

CC(C)[C@@]12C[C@@H](NC(=O)CO)[C@@](C)(O1)[C@@H]1CC[C@@H](C)[C@H]1[C@@H]2OC(=O)/C=C/c1ccccc1
GI50 [1]: 11.7 µM | CC50 [1, 21]: > 50.1 µM | TGI ([1]; read-out: pTGI (converted)): > 50.1 µM | GI50 [2]: 24.5 µM | CC50 [2, 21]: > 50.1 µM | TGI ([2]; read-out: pTGI (converted)): > 50.1 µM | GI50 (786-0): 3.63 µM | LC50 (786-0): > 50.1 µM | TGI (786-0; read-out: pTGI (converted)): 24 µM | growth at 10 µM [3]: 103% | growth at 10 µM (SN12C): 48.8% | growth at 10 µM [4]: 102% | GI50 [5]: 5.25 µM | LC50 [5]: > 50.1 µM | TGI ([5]; read-out: pTGI (converted)): 24 µM | GI50 (NCI-H226): 25.1 µM | LC50 (NCI-H226): > 50.1 µM | TGI (NCI-H226; read-out: pTGI (converted)): > 50.1 µM | growth at 10 µM (HT-29): 93% | growth at 10 µM [6]: 86.8% | GI50 [7]: 15.8 µM | LC50 [7]: > 50.1 µM | TGI ([7]; read-out: pTGI (converted)): > 50.1 µM | GI50 (T47D): 19.1 µM | CC50 (T47D; [21]): > 50.1 µM | TGI (T47D; read-out: pTGI (converted)): > 50.1 µM | growth at 10 µM [8]: 102% | growth at 10 µM [9]: 85.8% | growth at 10 µM (Malme-3M): 95.2% | growth at 10 µM [10]: 90.6% | growth at 10 µM [11]: 9% | GI50 [12]: 25.1 µM | CC50 [12, 21]: > 50.1 µM | TGI ([12]; read-out: pTGI (converted)): > 50.1 µM | GI50 (SK-MEL-5): 12.9 µM | LC50 (SK-MEL-5): > 50.1 µM | TGI (SK-MEL-5; read-out: pTGI (converted)): 42.7 µM | growth at 10 µM (SK-MEL-2): 101% | growth at 10 µM [13]: 57.2% | GI50 [14]: 11.5 µM | CC50 [14, 21]: > 50.1 µM | TGI ([14]; read-out: pTGI (converted)): 42.7 µM | GI50 [15]: 22.4 µM | LC50 (50% lethal concentration) [15]: > 50.1 µM | TGI ([15]; read-out: pTGI (converted)): > 50.1 µM | growth at 10 µM [16]: 90.6% | GI50 [17]: 16.6 µM | LC50 [17]: > 50.1 µM | TGI ([17]; read-out: pTGI (converted)): > 50.1 µM | GI50 [18]: 10.7 µM | CC50 [18, 21]: > 50.1 µM | TGI ([18]; read-out: pTGI (converted)): 26.3 µM | growth at 10 µM [19]: 104% | GI50 [20]: 14.5 µM | CC50 [20, 21]: > 50.1 µM | TGI ([20]; read-out: pTGI (converted)): 37.2 µM | GI50 (KM12): 20 µM | LC50 (KM12): > 50.1 µM | TGI (KM12; read-out: pTGI (converted)): > 50.1 µM

Reference: ChEMBL document CHEMBL3804761, “Synthesis of a stable and orally bioavailable englerin analogue” (Bioorg Med Chem Lett, 2016)
